Drawing on ChEMBL document CHEMBL1134500, “Investigations of new lead structures for the design of selective estrogen receptor modulators” (J Med Chem, 2001), this text covers RBA and Activation for seven compounds.

Experiment [1] deals with Estrogen receptor (Bos taurus) (UniProt Q9XSB5+P49884). As to the kind of experiment: Displacement of 17-beta-[3H]-estradiol from estrogen receptor relative to 17-beta-estradiol. The format is protein assay. The gist of the method: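 Competitive binding with calf uterine cytosol as receptor source and 17β-[3H]estradiol (0.723 pmol per tube) as tracer. Compounds were dissolved in ethanol, diluted in TRIS buffer to six to eight concentrations and incubated overnight at 4 °C. Free ligand was removed with dextran-charcoal (90 min, 4 °C), then supernatant was scintillation counted. Nonspecific binding was set with 2 nmol estradiol. RBA = ratio of 50%-inhibiting concentrations (estradiol/sample) × 100%.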

Experiment [2] concerns the target T1, Estrogen receptor (Homo sapiens) (UniProt P03372).
T1 sequence (whole entry): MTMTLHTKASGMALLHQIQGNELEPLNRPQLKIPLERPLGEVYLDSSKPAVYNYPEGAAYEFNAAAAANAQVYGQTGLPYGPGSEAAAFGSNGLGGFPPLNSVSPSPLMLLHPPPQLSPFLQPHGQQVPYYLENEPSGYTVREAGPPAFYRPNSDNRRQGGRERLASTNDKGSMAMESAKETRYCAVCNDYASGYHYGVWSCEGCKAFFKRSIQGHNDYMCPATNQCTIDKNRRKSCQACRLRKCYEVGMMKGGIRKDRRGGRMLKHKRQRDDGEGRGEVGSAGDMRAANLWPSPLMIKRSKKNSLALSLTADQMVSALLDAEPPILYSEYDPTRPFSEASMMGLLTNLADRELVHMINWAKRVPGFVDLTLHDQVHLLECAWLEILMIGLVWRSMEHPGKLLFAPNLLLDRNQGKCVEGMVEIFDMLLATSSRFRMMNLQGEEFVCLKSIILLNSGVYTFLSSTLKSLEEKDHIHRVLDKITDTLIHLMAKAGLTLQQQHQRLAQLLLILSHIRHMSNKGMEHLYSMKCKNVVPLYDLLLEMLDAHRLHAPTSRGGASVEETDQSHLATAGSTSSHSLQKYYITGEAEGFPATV
Briefly: Transcriptional activation in MCF-7-2a cells expressing estrogen receptor alpha at 10e-6 M. The format is functional, cell-based. The gist of the method: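 MCF-7-2a cells were precultured one week in DMEM with L-glutamine, antibiotics and dextran/charcoal-treated BCS (50 mL/L), then seeded in six-well plates. After 24 h compounds were added (10^-5 to 10^-10 M final) and cells incubated 50 h, then lysed 20 min at room temperature. Luciferase luminescence (RLU) was read for 10 s and normalized to Bradford protein.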

Structures are written as SMILES.

In turn, `COc1ccc([C@H]2N=CN[C@H]2c2c(Cl)cc(OC)cc2Cl)c(Cl)c1` gave an RBA in experiment [1] of 0%. In experiment [2], this compound yielded an Activation of 6%.
The like results for `Oc1ccc([C@H]2NCCN[C@H]2c2c(Cl)cc(O)cc2Cl)c(Cl)c1` were, in that order, less than 0.02% and 20%.
The like results for `Oc1ccc(-c2[nH]cnc2-c2c(Cl)cc(O)cc2Cl)c(Cl)c1` were, in that order, 0.1% and 27%.
The compound `N[C@H](c1ccc(O)cc1Cl)[C@@H](N)c1c(Cl)cc(O)cc1Cl` returned an RBA in experiment [1] of 1.5%. The same compound yielded an Activation in experiment [2] of 98%.
As for `COc1ccc(-c2[nH]cnc2-c2c(Cl)cc(OC)cc2Cl)c(Cl)c1`, in experiment [1], the RBA came out at 0%. The same compound displayed an Activation in experiment [2] of 6%.
In experiment [1], `COc1ccc([C@@H](N)[C@@H](N)c2c(Cl)cc(OC)cc2Cl)c(Cl)c1` yielded an RBA of 0%. In experiment [2], this compound had an Activation of 0%.
In experiment [1], `COc1ccc([C@H]2NCCN[C@H]2c2c(Cl)cc(OC)cc2Cl)c(Cl)c1` showed an RBA of 0%. For the same compound, in experiment [2], the Activation turned out to be 3%.
